Measured values as given in the RNAGym collection of RNA variant scans (doi:10.1126/science.aae0568).
Fewer inactive variants are shown than the library holds.

B1: tRNA (parent)
chain: GUUCCGUUGGCGUAAUGGUAACGCGUCUCCCUCCUAAGGAGAAGACUGCGGGUUCGAGUCCCGUACGGAACG

Variants of: B1
Assay: yeast fitness relative to wild type (ratio to wild type); higher = fitter; tRNA-Arg(CCU), competitive growth, 37 C, YPD
Outline: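 Variants of the tRNA-Arg(CCU) gene were chemically synthesised with a 3% per-site mutation rate across 69 sites and placed at the native genomic locus in Saccharomyces cerevisiae. Six parallel replicates of the pooled strains were competed in YPD at 37°C for 24 hours, and gene amplicons from the start and end populations were read by 100-nucleotide paired-end sequencing. Darwinian fitness relative to wild type was derived from changes in genotype frequencies. Genotypes required ≥ 100 starting reads, and estimates < 0.5 were set to 0.5.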

Row | Variant | yeast fitness
1 | U7A A21C C33A A45U | 0.616
2 | G6C U7C G9C C66U | 0.546
3 | G6C C29A C55A A65G | ≤ 0.5
4 | G6C G25A A70C | 0.631
5 | G6C C55G A70C | ≤ 0.5
6 | U7A A20G C34A G44A C46U A70C | ≤ 0.5
7 | G6C A37U A57C A69U A70C | ≤ 0.5
8 | G6C U35A G44C | 0.569
9 | G6C A57C A65U | ≤ 0.5
10 | G6U U35G A69U | 1.03
11 | U7A A43U | 0.622
12 | G6C C46U A57C | ≤ 0.5
13 | U7A C24U C46A | 0.567
14 | G6C U7G G17C C60G | 0.574
15 | U7A A37U C49U C55U A57C C61U | 0.934
16 | G6C U7C | 0.757
17 | G6C C11G G44C | ≤ 0.5
18 | G6C A70U | 0.823
19 | G6C G38C C46A | 0.54
20 | G6C C46U | 0.966
21 | U7A A21G C30G A36G C46G U54C A57U | ≤ 0.5
22 | G6C A36G G51A | ≤ 0.5
23 | G6C G41A A43G C60U A70C | ≤ 0.5
24 | G6U C62U | 0.831

Row | Variant | yeast fitness
25 | G6C U7A A21C A37C U47C A69C | ≤ 0.5
26 | U7A C29G A36C | 0.566
27 | U7A A40U | 0.714
28 | U7A A40C | 0.724
29 | U7A C11U C30U U59A A69C | ≤ 0.5
30 | G6C U7G G17C G67A | ≤ 0.5
31 | G6C C24A U28A C34U | ≤ 0.5
32 | U7A A15U | 0.587
33 | U7A C11G A36U C49U | ≤ 0.5
34 | G6C U13C C46A | 0.627
35 | G6C G12C C29A | ≤ 0.5
36 | G6C G9C U32A G38C U47A | ≤ 0.5
37 | G6C U53C A65G | ≤ 0.5
38 | G6C G17A C30U A42C A65G C66G G68A | ≤ 0.5
39 | G6C U7G A43U A65C | 0.825
40 | G6C G10A C27A C61U A65U | ≤ 0.5
41 | G6C C34U G44A C55G C66G | 0.649
42 | G6C U7G G17C U53A | ≤ 0.5
43 | G6C C33G A36C C49A C60G A65G A70U | ≤ 0.5
44 | U7A C22U | 0.798
45 | U7A A15U C30G A42C U59A C60U | ≤ 0.5
46 | G6C U16A G18C C22G C49U | ≤ 0.5
47 | U7A C27U C29U G63A | 0.598
48 | G6C U35A A40U G41C C49A | ≤ 0.5

Row | Variant | yeast fitness
49 | G6C G18C A21G A40U U47A C49U C61U A70G | ≤ 0.5
50 | G6C U28C C30A G39A | ≤ 0.5
51 | U7A C29G A36C C62A | ≤ 0.5
52 | U7A C11U U16A G25A | ≤ 0.5
53 | G6C U8C A42G C46U C55G A65U | ≤ 0.5
54 | U7A C22U U28A C29G C33A A42U A70U | ≤ 0.5
55 | G6C U47A C60G | ≤ 0.5
56 | U7A C27U | 0.666
57 | U7A C27A | 0.665
58 | G6U A40G C49A C61G | ≤ 0.5
59 | G6C C27U A45G U64A | 0.67
60 | G6C G23C | 0.643
61 | U7A A20U | 0.776
62 | G6C G12A C49U G58C | 0.776
63 | G6C C60A | 0.583
64 | G6C G41A C62U | ≤ 0.5
65 | G6C C22A G41A G44C | ≤ 0.5
66 | G6C C11U C31G A36G | 0.66
67 | G6C C24U A65C | ≤ 0.5
68 | G6C U13A C34A | ≤ 0.5
69 | G6C G38C A43C G51C G56C | 0.526
70 | G6U A40G C61A U64C | ≤ 0.5
71 | G6C C24G C27G C29A C34U U53A A70G | ≤ 0.5
72 | G6C C24A C31U G38C | ≤ 0.5

Row | Variant | yeast fitness
73 | G6C G23A C27U A45G U64A | ≤ 0.5
74 | G6C U64A | 0.853
75 | G6C C29A | 0.667
76 | G6C U7G G17C C49U G58C C61A A65U | ≤ 0.5
77 | G6C U35A A43U C62U G68C | ≤ 0.5
78 | U7A A20C A69C | 0.609
79 | G6C C60U C62A | ≤ 0.5
80 | G6C U13A C24U C31A U54C | ≤ 0.5
81 | U7A A14C G25A C30G C49U | 0.557
82 | U7A A21C C29U A37G C55U A70U | 0.55
83 | G6C G10C C30U U35A | ≤ 0.5
84 | G6C C33U G52C C55A | ≤ 0.5
85 | G6C G68C | 0.874
86 | G6C A45G | 0.823
87 | G6C C24U C46G | 0.586
88 | G6C C11A A45C C60U | ≤ 0.5
89 | G6C U16A G23C C60U | 0.625
90 | G6C G23A C49U | ≤ 0.5
91 | U7A C11G A40U A42C | ≤ 0.5
92 | G6C A65G C66U | 0.84
93 | U7A C24G C31U C55A | ≤ 0.5
94 | G6C U7C G48A | 0.614
95 | G6C U16C A42U G52U | 0.634
96 | U7A A69U | 0.759

Row | Variant | yeast fitness
97 | G6C C49U U53C C61G | ≤ 0.5
98 | G6C C62G | 0.688
99 | G6C C62U | 0.879
100 | G6C G23C C24A C61U | ≤ 0.5
101 | G6C A37C G67C | ≤ 0.5
102 | G6C C31A A36C G44A A57U C66A | ≤ 0.5
103 | G6C U8C G41C G51C | ≤ 0.5
104 | G6C C24G C34U U53C C55G C62A | 0.557
105 | U7A A14G G18C U54C | ≤ 0.5
106 | U7A A14G C31U G39C A40C A45U U47C G68C | ≤ 0.5
107 | U7A A21C A36G G68C | ≤ 0.5
108 | G6C U8A G58C C61A | ≤ 0.5
109 | G6C C11A U32A A42G C55U C61U | ≤ 0.5
110 | G6C G10C C22G C30U C34U A36U | 0.517
111 | G6C A69U | 0.976
112 | G6C A69C | 0.852
113 | G6C U7C A21U G44A | ≤ 0.5
114 | G6C U16G C46A | 0.599
115 | G6C U7C C34G C55U | ≤ 0.5
116 | G6C A37C G51A U53C C62A A70C | ≤ 0.5
117 | G6C G12A U54C | 0.594
118 | U7A A20C A21G G23A G56A | ≤ 0.5
119 | G6C C31U G39A C46G | ≤ 0.5
120 | G6C C30A A45G C55G A57U C62G | ≤ 0.5

Row | Variant | yeast fitness
121 | G6C U47A | 0.818
122 | G6C C22A C33G G48C | ≤ 0.5
123 | G6C U19G A43U G58C C66A | ≤ 0.5
124 | U7A C11U C49A | 0.614
125 | G6C A42U C61A U64A A69U | ≤ 0.5
126 | G6C C34G A69C | ≤ 0.5
127 | G6C C11U G56C A69C | ≤ 0.5
128 | G6C A57G A65G C66U | 0.537
129 | G6C G50A A70U | 0.633
130 | G6C G56A | 1.03
131 | G6C A43C G50A | ≤ 0.5
132 | U7A A20G A40U | ≤ 0.5
133 | U7A A14C A20G C66G | ≤ 0.5
134 | U7A C27U A69C | 0.649
135 | U7A A45C U47C C55U A65C A69C | ≤ 0.5
136 | G6C C33U C62U | ≤ 0.5
137 | G6C C24U | 0.751
138 | G6U G44C | 0.755
139 | G6C U32A | 0.756
140 | U7A C29G | ≤ 0.5
141 | U7A C11A A21C C29U C49U | 0.544
142 | G6C C27A C30G G41C C61G C62U A69U | ≤ 0.5
143 | G6C G51A | 0.791
144 | G6C C30G | 0.592

Row | Variant | yeast fitness
145 | G6C C55U U59G A70U | ≤ 0.5
146 | U7A A36C A57C | ≤ 0.5
147 | G6C U8A G51A A65U G67A | ≤ 0.5
148 | G6C G51C G68C | 0.562
149 | G6C U16A G18C C22G | 0.615
150 | U7A A20G C29A | 0.544
151 | G6C G10A | 0.666
152 | G6C A40G C66U | ≤ 0.5
153 | U7A A15G G23A G25A A69C | ≤ 0.5
154 | G6C G23C C31G | ≤ 0.5
155 | U7A A65U | 0.996
156 | G6U G63C | 0.615
157 | G6C U16C C46G C62U C66U | ≤ 0.5
158 | U7A A14G U28G C30U | ≤ 0.5
159 | U7A A15U G67A | ≤ 0.5
160 | G6C U28A C33G | ≤ 0.5
161 | U7A A36C G51C | ≤ 0.5
162 | G6C C29G C30U G51C C66A | 0.686
163 | U7A A21C C31G | ≤ 0.5
164 | G6C C24A A69U | ≤ 0.5
165 | U7A A36U | 0.607
166 | G6C U53A C60A | ≤ 0.5
167 | U7A A36U C60A U64C | ≤ 0.5
